These results are taken from ChEMBL document CHEMBL1765003, “Discovery of (1S,2R,3R)-2,3-dimethyl-2-phenyl-1-sulfamidocyclopropanecarboxylates: novel and highly selective aggrecanase inhibitors” (J Med Chem, 2011).

The IC50 is the concentration that inhibits the measured activity by half.

SMILES strings stand for the structures. Some results are limits rather than exact numbers.

In assay [1] the target is Disintegrin and metalloproteinase domain-containing protein 17 (Homo sapiens, UniProt P78536). Nature of the assay: Inhibition of human recombinant TACE after 60 mins by fluorescence plate reader. In a few lines:
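rh-TACE at 80 ng/mL with 10 μM MCA-Pro-Leu-Ala-Gln-Ala-Val-Dpa-Arg-Ser-Ser-Ser-Arg-NH₂, in 100 mM Tris-HCl pH 7.5, 150 mM NaCl, 10 mM CaCl₂, 0.05% Brij-35. Inhibitor preincubated for 15 min at 25 °C. Fluorescence (ex 325/em 405 nm) read at 60 min. IC50 from three linear-range points; mean of ≥2.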

Assay [2] concerns the target T1, Interstitial collagenase (Homo sapiens, UniProt P03956).
T1 sequence (P03956 whole entry): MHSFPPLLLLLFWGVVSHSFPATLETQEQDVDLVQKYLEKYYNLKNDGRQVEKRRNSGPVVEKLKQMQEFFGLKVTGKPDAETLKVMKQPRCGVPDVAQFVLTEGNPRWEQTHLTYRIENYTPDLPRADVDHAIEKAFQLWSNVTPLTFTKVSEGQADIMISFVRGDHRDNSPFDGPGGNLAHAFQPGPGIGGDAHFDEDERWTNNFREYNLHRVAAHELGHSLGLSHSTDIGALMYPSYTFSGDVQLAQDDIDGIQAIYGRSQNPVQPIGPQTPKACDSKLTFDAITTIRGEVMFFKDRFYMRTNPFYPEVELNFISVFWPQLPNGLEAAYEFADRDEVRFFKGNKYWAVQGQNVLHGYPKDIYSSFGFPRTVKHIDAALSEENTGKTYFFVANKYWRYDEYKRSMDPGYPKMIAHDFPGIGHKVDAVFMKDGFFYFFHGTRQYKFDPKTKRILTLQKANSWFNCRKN
Nature of the assay: Inhibition of human recombinant MMP1 after 60 mins by fluorescence plate reader. The essentials: (§1)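 Recombinant human enzyme at 20 ng/mL with 10 μM MOCAc-Lys-Pro-Leu-Gly-Leu-A2pr(Dnp)-Ala-Arg-NH₂, in 100 mM Tris-HCl pH 7.5, 150 mM NaCl, 10 mM CaCl₂, 0.05% Brij-35. Enzyme pretreated with inhibitor for 15 min at 25 °C, then substrate added. Fluorescence (ex 325, em 405 nm) read at 60 min. IC50 taken from three points in the linear range; mean of ≥2 determinations.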

In assay [3] the target is T2, A disintegrin and metalloproteinase with thrombospondin motifs 5 (Homo sapiens, UniProt Q9UNA0).
T2 sequence (Q9UNA0 whole entry): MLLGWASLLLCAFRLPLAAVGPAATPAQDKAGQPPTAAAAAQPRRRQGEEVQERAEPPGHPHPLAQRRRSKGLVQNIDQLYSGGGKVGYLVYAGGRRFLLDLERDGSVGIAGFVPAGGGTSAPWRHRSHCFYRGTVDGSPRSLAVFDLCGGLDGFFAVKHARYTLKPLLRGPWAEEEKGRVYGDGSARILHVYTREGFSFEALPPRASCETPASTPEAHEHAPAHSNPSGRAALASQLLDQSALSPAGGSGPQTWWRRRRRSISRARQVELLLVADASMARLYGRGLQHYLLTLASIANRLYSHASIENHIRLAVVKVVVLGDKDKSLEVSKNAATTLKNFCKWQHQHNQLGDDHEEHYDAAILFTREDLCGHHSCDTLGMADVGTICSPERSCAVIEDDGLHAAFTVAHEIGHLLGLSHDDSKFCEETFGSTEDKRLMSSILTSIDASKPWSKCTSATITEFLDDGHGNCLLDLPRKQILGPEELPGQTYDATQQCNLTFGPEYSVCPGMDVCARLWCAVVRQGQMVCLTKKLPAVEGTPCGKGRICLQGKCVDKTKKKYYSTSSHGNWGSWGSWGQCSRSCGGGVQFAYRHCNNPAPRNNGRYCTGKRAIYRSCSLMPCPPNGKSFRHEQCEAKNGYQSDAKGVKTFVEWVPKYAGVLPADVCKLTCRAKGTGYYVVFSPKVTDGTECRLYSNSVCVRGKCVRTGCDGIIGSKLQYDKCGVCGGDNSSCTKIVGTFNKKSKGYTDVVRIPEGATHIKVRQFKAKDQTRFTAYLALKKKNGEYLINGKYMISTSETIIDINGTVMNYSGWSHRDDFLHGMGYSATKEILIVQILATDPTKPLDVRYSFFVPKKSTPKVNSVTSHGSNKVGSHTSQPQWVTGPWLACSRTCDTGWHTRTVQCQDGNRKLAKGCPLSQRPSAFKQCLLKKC
Briefly: Inhibition of human recombinant aggrecanase 2 after 150 mins by fluorescence plate reader.

Assay [4] addresses Matrix metalloproteinase-14 (Homo sapiens, UniProt P50281). Nature of the assay: Inhibition of human recombinant MMP14 after 60 mins by fluorescence plate reader. The essentials:
as §1

Chain of Disintegrin and metalloproteinase domain-containing protein 17 (P78536 whole entry, the tested form may be a part): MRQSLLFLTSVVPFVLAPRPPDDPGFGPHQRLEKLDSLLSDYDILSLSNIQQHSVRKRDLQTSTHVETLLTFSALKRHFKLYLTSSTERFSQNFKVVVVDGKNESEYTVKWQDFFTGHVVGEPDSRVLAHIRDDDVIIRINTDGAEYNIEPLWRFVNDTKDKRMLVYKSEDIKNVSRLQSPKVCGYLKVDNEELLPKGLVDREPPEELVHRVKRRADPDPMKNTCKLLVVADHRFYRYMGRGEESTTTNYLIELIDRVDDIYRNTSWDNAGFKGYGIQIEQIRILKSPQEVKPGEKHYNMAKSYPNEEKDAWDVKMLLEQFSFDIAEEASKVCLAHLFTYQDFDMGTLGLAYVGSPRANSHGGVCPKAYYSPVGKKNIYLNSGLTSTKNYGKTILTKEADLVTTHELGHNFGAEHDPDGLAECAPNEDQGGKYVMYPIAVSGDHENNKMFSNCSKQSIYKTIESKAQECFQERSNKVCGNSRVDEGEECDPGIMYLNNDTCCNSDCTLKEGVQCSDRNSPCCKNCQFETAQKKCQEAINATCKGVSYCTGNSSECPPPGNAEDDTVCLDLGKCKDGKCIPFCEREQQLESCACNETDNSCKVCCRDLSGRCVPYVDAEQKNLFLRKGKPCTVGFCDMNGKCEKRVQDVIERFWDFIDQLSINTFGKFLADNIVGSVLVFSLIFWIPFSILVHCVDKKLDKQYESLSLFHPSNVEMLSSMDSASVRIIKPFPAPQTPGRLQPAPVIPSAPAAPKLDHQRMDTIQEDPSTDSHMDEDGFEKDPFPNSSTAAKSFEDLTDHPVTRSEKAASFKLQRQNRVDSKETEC

As for `C[C@@H]1[C@H](c2ccccc2)[C@]1(NS(=O)(=O)c1cc2nn3cc(Cl)ccc3c2s1)C(=O)O`, the IC50 in assay [1] is more than 10000 nM; in assay [2], 1300 nM; in assay [3] it was 29 nM; in assay [4], 100 nM.

For `Cc1ccc2c(c1)nc1n2CCN(S(=O)(=O)N[C@@]2(C(=O)O)[C@H](C)[C@@H]2c2ccccc2)C1`, the IC50 in assay [1] is more than 10000 nM; in assay [2], more than 10000 nM; in assay [3], 320 nM; in assay [4], 900 nM.

Consider `C[C@@H]1[C@H](c2ccccc2)[C@]1(NS(=O)(=O)N1CCN(c2ccc(Cl)cc2)C(CO)C1)C(=O)O` (mixture of isomers), for which the IC50 in assay [3] turned out to be 230 nM; in assay [4], 6100 nM.

Regarding `C[C@@H]1CN(S(=O)(=O)N[C@@]2(C(=O)O)[C@H](C)[C@@H]2c2ccccc2)CCN1c1cc(C(C)(F)F)on1`, the IC50 in assay [1] is more than 10000 nM; in assay [2] it was 2600 nM; in assay [3], 130 nM; in assay [4] it was 1100 nM.

In the case of `C[C@@H]1[C@H](c2ccccc2)[C@]1(NS(=O)(=O)c1ccc(-c2ccc(Cl)cc2)s1)C(=O)O`, the IC50 was 2700 nM in assay [1], 4000 nM in assay [2] and 19 nM in assay [4].

`C[C@@H]1[C@H](c2ccccc2)[C@]1(NS(=O)(=O)N1CCn2c(nc3ccccc32)C1)C(=O)O`: the IC50 was more than 10000 nM in assay [1], more than 10000 nM in assay [2], 92 nM in assay [3] and 2200 nM in assay [4].

Consider `Cc1cnn(-c2ccc(S(=O)(=O)N[C@@]3(C(=O)O)[C@H](C)[C@@H]3c3ccccc3)s2)c1`, for which the IC50 in assay [1] is more than 10000 nM; in assay [2] it was less than 300 nM; in assay [3] it was 19 nM; in assay [4] it was 1.2 nM.

As for `C[C@@H]1[C@H](c2ccccc2)[C@]1(NS(=O)(=O)c1cc2[nH]c3cc(Cl)ccc3c2s1)C(=O)O`, the IC50 is 3800 nM in assay [1], 1000 nM in assay [2], 2.9 nM in assay [3] and 17 nM in assay [4].

Turning to `C[C@@H]1[C@](C)(c2ccccc2)[C@]1(NS(=O)(=O)N1CCc2c(nn3cc(F)ccc23)C1)C(=O)O`, the IC50 in assay [1] was more than 10000 nM; in assay [2], more than 10000 nM; in assay [3], 10 nM; in assay [4] it was 2100 nM.

Regarding `C[C@@H]1[C@H](c2ccccc2)[C@]1(NS(=O)(=O)N1CCn2c(nc3ccc(F)cc32)C1)C(=O)O`, the half-maximal inhibitory concentration (IC50) in assay [1] was more than 10000 nM; in assay [2], more than 10000 nM; in assay [3], 100 nM; in assay [4], 240 nM.

With `C[C@@H]1[C@H](c2ccccc2)[C@]1(NS(=O)(=O)N1CCc2c(nc3cc(F)ccn23)C1)C(=O)O`, the IC50 in assay [1] was 6300 nM; in assay [2], more than 10000 nM; in assay [3], 17 nM; in assay [4], 2100 nM.

With `C[C@@H]1[C@H](c2ccccc2)[C@]1(NS(=O)(=O)N1CC=C(c2ccc(Cl)cc2)CC1)C(=O)O`, the IC50 is more than 10000 nM in assay [1], more than 10000 nM in assay [2], 62 nM in assay [3] and 300 nM in assay [4].

For the compound `C[C@@H]1[C@H](c2ccccc2)[C@]1(NS(=O)(=O)c1cc2nc3cc(Cl)ccn3c2s1)C(=O)O`, the IC50 in assay [1] was more than 10000 nM; in assay [2], 1500 nM; in assay [3] it was 23 nM; in assay [4] it was 100 nM.

As to `COc1cnn(-c2ccc(S(=O)(=O)N[C@@]3(C(=O)O)[C@H](C)[C@@H]3c3ccccc3)s2)c1`, the IC50 in assay [1] came out at 1600 nM; in assay [2], 33 nM; in assay [3] it was 17 nM; in assay [4], 1.3 nM.

As for `C[C@@H]1[C@H](c2ccccc2)[C@]1(NS(=O)(=O)N1CCN(c2ccc(Cl)cc2)CC1)C(=O)O`, the IC50 is more than 10000 nM in assay [1], more than 10000 nM in assay [2], 87 nM in assay [3] and 450 nM in assay [4].

For the compound `C[C@@H]1CN(S(=O)(=O)N[C@@]2(C(=O)O)[C@H](C)[C@@H]2c2ccccc2)CCN1c1ccc(F)cc1`, the IC50 in assay [1] is more than 10000 nM; in assay [2] it was more than 10000 nM; in assay [3], 180 nM; in assay [4], more than 10000 nM.

Consider `C[C@@H]1[C@H](c2ccccc2)[C@]1(NS(=O)(=O)N1CCn2c(nc3cc(Cl)ccc32)C1)C(=O)O`, for which the IC50 in assay [1] was more than 10000 nM; in assay [2], more than 10000 nM; in assay [3], 60 nM; in assay [4], 610 nM.

Consider `C[C@@H]1[C@H](c2ccccc2)[C@]1(NS(=O)(=O)c1cc2[nH]c3cc(F)ccc3c2s1)C(=O)O`, for which the IC50 in assay [1] came to 1100 nM; in assay [2], 230 nM; in assay [3] it was 8.3 nM; in assay [4], 8 nM.

Take `C[C@@H]1[C@H](c2ccccc2)[C@]1(NS(=O)(=O)c1cc2[nH]c3ccc(F)cc3c2s1)C(=O)O`: the IC50 in assay [1] amounted to 1900 nM; in assay [2] it was 1300 nM; in assay [3] it was 10 nM; in assay [4] it was 25 nM.

Turning to `C[C@@H]1CN(S(=O)(=O)N[C@@]2(C(=O)O)[C@H](C)[C@@H]2c2ccccc2)CCN1c1ccc(C#N)s1`, the IC50 in assay [1] is more than 10000 nM; in assay [2], more than 10000 nM; in assay [3], 33 nM; in assay [4], 6000 nM.

Take `C[C@@H]1[C@H](c2ccccc2)[C@]1(NS(=O)(=O)N1CCn2c(nc3cc(C#N)ccc32)C1)C(=O)O`: the IC50 in assay [1] is more than 10000 nM; in assay [2], more than 10000 nM; in assay [3], 250 nM; in assay [4] it was 4900 nM.

In the case of `C[C@@H]1[C@H](c2ccccc2)[C@]1(NS(=O)(=O)N1CCn2c(nc3cc(F)ccc32)C1)C(=O)O`, the IC50 was more than 10000 nM in assay [1], more than 10000 nM in assay [2], 20 nM in assay [3] and 1100 nM in assay [4].

With `C[C@@H]1[C@H](c2ccccc2)[C@]1(NS(=O)(=O)N1CCN(c2ccc(Cl)cc2)C(C)(C)C1)C(=O)O`, the IC50 amounted to 330 nM in assay [3] and 2900 nM in assay [4].

In the case of `C[C@@H]1CN(S(=O)(=O)N[C@@]2(C(=O)O)[C@H](C)[C@@H]2c2ccccc2)CCN1c1ccc(C2CC2)cc1`, the IC50 in assay [2] is more than 10000 nM; in assay [3], 270 nM; in assay [4], 1400 nM.

With `COCc1cc(N2CCN(S(=O)(=O)N[C@@]3(C(=O)O)[C@H](C)[C@@H]3c3ccccc3)C[C@H]2C)no1`, the IC50 in assay [1] is more than 10000 nM; in assay [2] it was more than 10000 nM; in assay [3] it was 67 nM; in assay [4] it was 1400 nM.

`C[C@@H]1[C@H](c2ccccc2)[C@]1(NS(=O)(=O)N1CCc2c(nc3cc(Cl)ccn23)C1)C(=O)O`: the IC50 is more than 10000 nM in assay [1], more than 10000 nM in assay [2], 21 nM in assay [3] and 270 nM in assay [4].

Consider `C[C@@H]1[C@H](c2ccccc2)[C@]1(NS(=O)(=O)N1CCn2c(cc3cc(Cl)ccc32)C1)C(=O)O`, for which the half-maximal inhibitory concentration (IC50) in assay [1] was more than 10000 nM; in assay [2], more than 10000 nM; in assay [3], 39 nM; in assay [4] it was 420 nM.

Regarding `Cc1cc(S(=O)(=O)N[C@@]2(C(=O)O)[C@H](C)[C@@H]2c2ccccc2)sc1-n1cc(Cl)cn1`, the IC50 in assay [3] is more than 1000 nM.

Turning to `CCC1CN(S(=O)(=O)N[C@@]2(C(=O)O)[C@H](C)[C@@H]2c2ccccc2)CCN1c1ccc(Cl)cc1` (mixture of isomers), the IC50 in assay [3] is 410 nM; in assay [4] it was more than 10000 nM.
